Data: PubChem BioAssay AID1217 (Sanford-Burnham Center for Chemical Genomics, 2008)
Hit rate of the full screen: of about 190,000 compounds, about 1,300 (0.68%) were called active. Shown is part of a subset that was picked to be rich in actives. Unmarked numbers belong to inactive results.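 The calls were made as follows: active = primary screen inhibition at 20 µM above a set limit (cut at about 50% in these data); inactive = the rest.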

system: diaphorase (Clostridium kluyveri); assay: diaphorase inhibitors and chemical oxidizers, primary screen, counter-screen for diaphorase-coupled primary assays, biochemical, uHTS, resorufin fluorescence (AID 1217);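 also: plate controls were DMSO with full reaction for no effect and wells lacking NADH for full effect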; conditions: diaphorase resazurin-to-resorufin fluorescence, NADH, 16 min; at 20 µM; hits give high values; bacterial (C. kluyveri) enzyme, not human
Method in brief: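 material = Clostridium kluyveri diaphorase enzyme | amount = 0.14 U/mL diaphorase, enzyme working solution | schedule = incubation 16 min, room temperature | detection = fluorescence of resorufin formed from resazurin, Ex 544/Em 590 nm | benchmarks = positive control minus NADH, DMSO neutral control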

Compound | inhibition
CCn1c(O)c(N=NC(=O)c2cccc(S(=O)(=O)N3CCCCC3)c2)c2ccccc21 | 29.2%
Cc1nc(-c2ccc(Cl)cc2)sc1C(=O)CBr | 52.6% (active)
CN1CCN(/N=C/c2ccc(-c3ccc([N+](=O)[O-])cc3)o2)CC1 | -3.7%
COCCn1nnnc1C(c1cc2ccc(OC)cc2[nH]c1=O)N1CCc2ccccc2C1 (stereo unspecified) | 52.1% (active)
CCCc1[nH]nc2c1C(c1c(C)nn(-c3ccccc3)c1Cl)C(C#N)=C(N)O2 (stereo unspecified) | 26.8%
O=C(OCC(=O)N1CCOCC1)c1ccc(N2CCOCC2)c([N+](=O)[O-])c1 | 3.6%
CC(=O)Nc1ccc(S(=O)(=O)NC(C)C(=O)OCC(=O)NC2CCCC2)cc1 (stereo unspecified) | 6.2%
Cc1ccc(NC(=O)CSc2nnc(CNC(=O)c3ccccc3F)o2)cc1 | -12.4%
COc1ccc(CS(=O)/C(Cl)=C(/Cl)C(=O)Nc2ccc(OC)nc2)cc1 (stereo unspecified) | 1%
Cc1ccc(S(=O)(=O)CC(=O)Nc2c(C)n(C)n(-c3ccccc3)c2=O)cc1 | -0.5%
CN(CC#CCC(c1ccccc1)c1ccccc1)C(C)(C)C | 17.9%
Cc1c(CN2CCCC(C(=O)c3cccc(Cl)c3)C2)c(=O)n(-c2ccccc2)n1C (stereo unspecified) | 15.1%
COc1cc2c(cc1OC)C(=O)NCC(C)(C)O2 | -1.5%
CCCCCC(=O)Nc1ccc(C(=O)N/N=C/c2ccc([N+](=O)[O-])cc2)cc1 | 4.9%
Cc1ccc(N(C(=O)Cc2cccs2)C2C=CS(=O)(=O)C2)cc1Cl (stereo unspecified) | 12.1%
CCn1c(O)c(N=NC2=NC(=O)CS2)c2cc(C)ccc21 | 86.4% (active)
COc1cccc(NC(=S)N(Cc2ccc(C)cc2)Cc2ccccn2)c1 | 3.1%
Cc1cccc(NC(=O)Nc2ccc3c(c2)OCO3)n1 | 18.3%
OC(COCc1ccco1)CN1CCN(c2ccccc2)CC1 (stereo unspecified) | 3.1%
O=C(Oc1cccc(NC2=NS(=O)(=O)c3ccccc32)c1)c1ccncc1 | 50.9% (active)
CC(/C=N/NC(=O)c1ccncc1)=C\c1ccco1 | 5.5%
